Screening data from PubChem.
Most compounds without a hit are left out; they make up all but 2.7% or so of the library.
CHO parental Ca = counter-screen for OX1R antagonists: effect in parental CHO cells; hit rate 0.63% among 330,000; parental CHO-K1, ATP-induced calcium, Fluo-8 fluorescence; inhibition, % at 5.6 µM;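 active = inhibition above that plate's mean sample inhibition plus 3 SD, cut at about 26% in these data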;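 also: 0% = ATP-challenged DMSO wells and 100% = DMSO wells without ATP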
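Assay system: untransfected parental CHO cell line. Also added: ATP agonist challenge. Dosing: one dose, 5.6 µM nominal. Measured by: Fluo-8 fluorescence. Read-out: % inhibition. Benchmarks: ATP wells versus no-ATP DMSO wells. Repeats: no replicates.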
OX1R antag-1 = antagonists of human orexin 1 receptor; inhibition, % at 5 µM; O43613; hit rate 0.43% among 330,000; CHO/OX1R cells, Fluo-8 calcium fluorescence, orexin A;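 active = inhibition above its plate's threshold, mean inhibition of all tested compounds on the plate plus 3 SD, cut at about 37% in these data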;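 also: 0% = orexin A challenge wells and 100% = SB-334867-A antagonist wells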
OX1R antag-2 = antagonists of human orexin 1 receptor (OX1R) | O43613 | OX1R-expressing cells, FRET antagonist read-out | inhibition, % at 6.6 µM | hit rate 1.8% among 330,000; in the data active = inhibition mostly above about 38%, no sharp cut-off; inactive = mostly below about 40%;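 also: 0% = agonist challenge alone and 100% = reference antagonist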
OXTR agonist = human OXTR agonism | P30559 | CHO-OTR cells, Fluo-8 calcium fluorescence; normalized: DMSO 0%, oxytocin 100% | activation, % at 3 µM | hit rate 0.32% among 320,000;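 active = activation above the mean of all tested compounds plus 3 SD, cutoff set per screening run, cut at about 20% in these data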;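 also: peak over basal fluorescence ratio from a 100 s FLIPR kinetic read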
Target sequence (P30559 whole entry, looked up): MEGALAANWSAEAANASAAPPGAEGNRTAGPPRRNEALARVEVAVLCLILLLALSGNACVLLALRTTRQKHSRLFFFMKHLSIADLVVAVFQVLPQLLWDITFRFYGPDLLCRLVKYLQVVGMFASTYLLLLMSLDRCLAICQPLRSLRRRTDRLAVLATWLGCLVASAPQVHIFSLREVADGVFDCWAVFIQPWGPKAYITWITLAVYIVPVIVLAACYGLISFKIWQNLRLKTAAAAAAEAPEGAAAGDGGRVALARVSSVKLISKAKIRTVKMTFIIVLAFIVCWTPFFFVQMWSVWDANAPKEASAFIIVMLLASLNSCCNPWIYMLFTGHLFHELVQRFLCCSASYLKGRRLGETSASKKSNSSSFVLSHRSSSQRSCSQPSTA
OXTR potentiate = human OXTR potentiation | P30559 | CHO-OTR cells, Fluo-8 calcium fluorescence, potentiator mode; 0% = oxytocin EC15, 100% = EC100 | hit rate 0.061% among 320,000 | activation, % at 3 µM;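 active = activation above that plate's cutoff, the mean activation of tested compounds plus 3 SD, cut at about 6.6% in these data, passing the limit was not always enough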;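 also: 100% uses oxytocin at 75 nM as the full agonist control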
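test system = CHO-OTR cells, human receptor | compound = single-point 3.0 µM | schedule = 6 min compound pre-incubation at room temperature, 100 s kinetic read | signal = Fluo-8 no-wash calcium dye fluorescence, excitation 470-495 nm, emission 515-575 nm | repeats = single well per compound, singlicate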
V1R ag counter = V1a receptor agonism, counter-screen for OXTR agonists | CHO-V1R cells, Fluo-8 calcium fluorescence, agonist mode; 0% DMSO, 100% 3 nM vasopressin | activation, % at 3 µM | hit rate 0.25% among 320,000 | AID 2797;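 active = activation above the mean activation of all tested compounds plus 3 SD, per screening run, cut at about 20% in these data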;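 also: signal is peak over basal fluorescence ratio across a 100 second FLIPR read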
Target sequence (P37288 whole entry, looked up): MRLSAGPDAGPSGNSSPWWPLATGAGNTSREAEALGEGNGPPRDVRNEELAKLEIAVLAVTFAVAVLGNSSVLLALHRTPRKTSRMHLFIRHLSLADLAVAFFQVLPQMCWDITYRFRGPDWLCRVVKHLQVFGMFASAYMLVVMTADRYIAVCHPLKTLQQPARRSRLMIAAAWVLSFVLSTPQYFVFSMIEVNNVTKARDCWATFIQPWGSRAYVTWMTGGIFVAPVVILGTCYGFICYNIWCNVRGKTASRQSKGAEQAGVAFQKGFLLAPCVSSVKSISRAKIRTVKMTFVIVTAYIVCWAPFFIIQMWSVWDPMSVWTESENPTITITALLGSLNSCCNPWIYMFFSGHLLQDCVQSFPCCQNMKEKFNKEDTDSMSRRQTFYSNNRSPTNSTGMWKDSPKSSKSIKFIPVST
OX1R Ca confirm = OX1R (human) antagonism, confirmed. shares compounds with OX1R antag-1. CHO/OX1R cells, orexin A calcium Fluo-8 fluorescence. inhibition, % at 5 µM. hit rate 38% among 1,100; in the data active = inhibition above about 29%;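 also: 0% = agonist challenge alone and 100% = reference antagonist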
CHO Ca triplic = signal in parental CHO cells, OX1R antagonist counter-screen. shares compounds with OX1R antag-1. parental CHO-K1, ATP-induced calcium, Fluo-8 fluorescence. inhibition, % at 5.6 µM. hit rate 9.3% among 1,100;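 active = inhibition above a per-plate limit, the mean inhibition of that plate's test compounds plus 3 SD, cut at about 25% in these data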;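 also: 0% = ATP challenge with DMSO and 100% = DMSO without ATP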
Numbers without * were called inactive; . = not tested or not shown.

SMILES | CHO parental Ca | OX1R antag-1 | OX1R antag-2 | OXTR agonist | OXTR potentiate | V1R ag counter | OX1R Ca confirm | CHO Ca triplic
Cc1cccc(NC(=O)C2CCCN2C(=O)Oc2ccccc2)c1C (stereo unspecified) | -1.1 | 33.6 | -0.1 | -0.8 | -0.1 | -1.4 | -3.9 | -0.6
C=CCn1c(CCCOc2ccc(Cl)cc2Cl)nnc1SCC(=O)Nc1nccs1 | 4.7 | 36.0 | 43.3 | 9.6 | -21.4 | 9.6 | 22.8 | 8.3
COc1ccc(CCNS(=O)(=O)c2cccc3nsnc23)cc1OC | -10.6 | -21.8 | 21.9 | 0.1 | 3.5 | -0.1 | . | .
COc1cc(CNC(C)c2ccccc2)cc(Br)c1OCc1ccccc1 (stereo unspecified) | -3.0 | 45.6* | -1.7 | 4.9 | -8.3 | 3.3 | 22.2 | -2.8
COc1ccccc1N1CCN(C(=O)C2=CC=CN3CCS(=O)(=O)N=C23)CC1 | -7.6 | 9.4 | -2.2 | 1.0 | -1.9 | 0.2 | . | .
CCc1cccc(NS(=O)(=O)c2c(C)nc3scc(C)n3c2=O)c1 | -4.1 | -3.8 | 11.2 | 5.1 | -11.5 | 6.9 | . | .
N#Cc1ccccc1OCC(=O)Nc1cccc(S(=O)(=O)N2CCCCCC2)c1 | 3.7 | 35.8 | 4.4 | 7.2 | -12.2 | 10.9 | -1.4 | -1.8
CCS(=O)(=O)c1ncc(Cl)c(C(=O)Nc2ccc(C)cc2)n1 | 26.0 | 28.3 | 51.0 | -2.2 | -5.2 | -1.8 | 32.0* | 20.4
Cc1ccc(S(=O)(=O)N2C[C@@H]3[C@H]4CC[C@H](C4)[C@@H]3[C@@H](C)[C@H]2c2ccco2)cc1 | -6.8 | 82.0* | 28.2 | . | . | . | 2.8 | 23.2
Cc1ccc(-n2ncc3c(N4CCCC4)ncnc32)c(C)c1 | -1.7 | -9.4 | 12.2 | -1.1 | 4.4 | -0.4 | . | .
Cc1cc(N2CCCC2)ccc1/C=C1/C(=O)N(C)C(=S)N1C | 13.5 | 16.3 | 11.2 | 8.1 | -11.3 | 11.6 | . | .
O=C1CC(NCc2ccccc2F)C(=O)N1c1ccccc1 (stereo unspecified) | 4.6 | 43.1* | 0.9 | -0.1 | 9.7 | 0.6 | -1.6 | -4.3
CCC1(C)Cc2c(sc(NC(=S)NC(=O)c3ccccc3)c2C#N)CO1 (stereo unspecified) | 1.7 | 3.0 | 11.8 | -0.5 | -6.8 | 0.1 | . | .
Cc1c(Cl)cccc1NC(=O)N1CCCC1 | -1.4 | -9.6 | 7.0 | -0.3 | -2.8 | 0.3 | . | .
CCN1C(=O)/C(=C/C=C2/Sc3ccccc3N2CCO)SC1=S | 2.5 | 21.6 | 43.5 | 10.2 | -32.3 | 11.8 | 20.5 | 25.0*
COc1ccc2[nH]c3c(c2c1)CCN1C(=O)C(CC(=O)NCc2ccco2)C[C@H](C(=O)N2CCCCC2)[C@@]31CCc1ccccc1 (stereo partly specified) | -12.6 | -8.4 | 5.5 | . | . | . | . | .
Cc1nn(CC(=O)N2CCOCC2)c(=O)c2nn(-c3ccccc3)c(C)c12 | 1.0 | -16.2 | 13.2 | -0.2 | -3.7 | 0.4 | . | .
CC1=CC(=O)c2ccccc2C1=O | -6.2 | -11.7 | 8.2 | -0.6 | -5.6 | -0.1 | . | .
CC(=O)N=c1cccc(NC(C)=O)n1O | -6.2 | 86.2* | 14.6 | 0.1 | 4.8 | 0.1 | -0.5 | 2.9
Cn1c(CCCOc2ccc(Cl)cc2Cl)nnc1SCC(=O)Nc1nccs1 | 3.0 | 38.4 | 14.2 | 16.0 | -13.0 | 13.2 | 6.9 | -4.9
CCCc1ccc(C2C3=C(CC(C)(C)CC3=O)NC3=C2C(=O)c2ccccc23)cc1 (stereo unspecified) | -10.1 | 66.4* | 29.0 | -0.1 | -8.8 | 0.8 | 24.6 | -4.0
CCN(CC)CCNC(=O)c1cc(Br)c(N)cc1OC | -5.9 | 6.1 | 5.4 | 0.2 | -5.8 | 0.1 | . | .
O=C(CSc1nc(C(F)(F)F)cc(=O)[nH]1)Nc1nccs1 | -4.4 | -12.6 | 13.0 | -0.9 | -3.7 | 1.0 | . | .
COc1ccc(CC(=O)N/N=C(/C)CC(=O)N(C)c2ccccc2)cc1 | 0.9 | -18.2 | 28.1 | 0.1 | -11.8 | 2.0 | . | .
COc1ccccc1C(=O)NC(=O)COc1ccc([N+](=O)[O-])cc1 | -0.7 | -9.1 | 4.5 | -0.5 | -10.1 | 0.6 | . | .
SMILES | CHO parental Ca | OX1R antag-1 | OX1R antag-2 | OXTR agonist | OXTR potentiate | V1R ag counter | OX1R Ca confirm | CHO Ca triplic
Cc1csc2c(N3CCN(C(=S)Nc4ccc(C(F)(F)F)cc4)CC3)ncnc12 | 9.8 | 37.1 | 25.3 | 11.5 | -15.7 | 5.9 | 22.5 | 64.3*
Cc1ccccc1NS(=O)(=O)c1cc(C(=O)NCc2ccco2)ccc1C | -17.1 | -11.4 | 12.6 | 0.1 | -2.7 | 0.7 | . | .
CCC(C)c1ccccc1NC(=O)C(C)N(C)Cc1cccc(OC)c1 (stereo unspecified) | -21.9 | -38.0 | 19.5 | -2.8 | -12.8 | -1.2 | . | .
N=c1c(C(=O)NCC2CCCO2)cc2c(=O)n3ccccc3nc2n1Cc1ccc(Cl)cc1 (stereo unspecified) | -3.4 | -12.1 | 39.4 | -0.9 | -10.0 | -0.8 | . | .
CCOC(=O)c1ccc(NC(=O)c2cccc(S(=O)(=O)N3c4ccccc4CC3C)c2)s1 (stereo unspecified) | 6.3 | 34.4 | 50.9 | 1.0 | -6.5 | 0.5 | 26.5 | 25.2*
CC[C@]1(C(=O)OC)[C@H]2C(=O)N(Cc3ccccc3)C(=O)[C@H]2[C@H]2CN(C)C(=NC)N21 | -8.2 | -8.2 | 10.5 | . | . | . | . | .
O=S(=O)(NCc1ccccc1)c1ccc(NC(=S)NCc2ccco2)cc1 | 12.5 | 29.8 | -5.9 | 14.2 | -19.8 | 12.7 | 40.5* | 22.2
CCCCNc1ccc(C(=O)O)cc1 | -1.4 | -9.1 | 7.2 | 0.4 | -8.3 | 0.7 | . | .
O=C(Nc1ccc(OC(F)F)c(Cl)c1)c1cccc(OC(F)F)c1 | 8.5 | 53.2* | 23.1 | 3.9 | -10.3 | 4.2 | 12.3 | 19.4
COC(=O)CNC(=O)C(NC(=O)OCc1ccccc1)C(C)C (stereo unspecified) | 11.6 | 24.9 | 8.8 | 2.0 | -5.8 | 3.2 | -44.4 | 0.8
COc1ccccc1/C=C/C(=O)N1CCc2cc(OC)c(OC)cc2C1C (stereo unspecified) | -34.4 | -18.2 | -7.1 | -1.7 | -8.3 | -0.9 | . | .
CC(NCC(=O)Nc1cc(S(=O)(=O)N2CCCCCC2)ccc1Cl)c1ccccc1 (stereo unspecified) | 21.5 | 27.3 | 23.8 | -1.5 | -19.6 | 0.6 | 27.9 | 26.1*
Cc1ccc(C)n1-c1nn(S(=O)(=O)c2cccc3cccnc23)c2cccc(F)c12 | -18.8 | 38.7* | 70.7 | 0.4 | -11.1 | 2.0 | 29.6* | -7.8
COc1ccccc1Oc1ncnc2sccc12 | -0.8 | -15.1 | 8.3 | -1.6 | 3.2 | -0.1 | . | .
O=C(O)/C=C/C(=O)Nc1ccc(Oc2ccccc2)cc1 | 12.3 | 4.1 | 6.2 | 1.4 | -1.0 | 0.5 | . | .
CS(=O)(=O)N(Cc1ccccc1)c1ccc(C(=O)N2CCN(c3cccc(Cl)c3)CC2)cc1 | 5.7 | 11.1 | -1.0 | 6.0 | -11.3 | 4.9 | . | .
